This is a sample that favours compounds with a hit; in the whole collection about 2.1% have one here.
CHRM1 agonist = human M1 muscarinic receptor agonism. P11229. 0.33% of 360,000 active. AID 588814. CHO-K1 hM1, Fluo-8 calcium fluorescence, agonist mode; 0% DMSO, 100% acetylcholine EC100. activation, % at 3 µM;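 active = activation above the run's mean compound activation plus 3 SD, cut at about 16% in these data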;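 also: peak over basal fluorescence ratio within a 140 s kinetic read after compound addition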
Target sequence (P11229 whole entry, looked up): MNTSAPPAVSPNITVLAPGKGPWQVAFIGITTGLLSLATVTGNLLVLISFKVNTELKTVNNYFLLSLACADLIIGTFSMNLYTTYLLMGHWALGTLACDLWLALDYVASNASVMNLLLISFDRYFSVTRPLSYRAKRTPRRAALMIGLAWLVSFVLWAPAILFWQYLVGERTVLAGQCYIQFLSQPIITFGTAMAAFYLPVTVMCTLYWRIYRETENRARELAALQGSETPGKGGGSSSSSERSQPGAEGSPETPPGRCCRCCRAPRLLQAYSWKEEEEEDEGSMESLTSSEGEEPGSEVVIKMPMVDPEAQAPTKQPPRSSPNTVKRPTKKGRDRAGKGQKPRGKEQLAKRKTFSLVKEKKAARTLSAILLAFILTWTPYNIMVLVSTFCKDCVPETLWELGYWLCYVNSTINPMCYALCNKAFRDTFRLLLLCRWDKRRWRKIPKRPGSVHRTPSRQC
CHRM1 PAM = potentiates human M1 receptor response to acetylcholine | P11229 | CHO-K1 hM1, Fluo-8 calcium fluorescence, ACh EC20; 0% = ACh EC20, 100% = maximal ACh | activation, % at 3 µM | 0.088% of 360,000 active | AID 588819; in the data active = activation above about 19%, passing the limit was not always enough
CHRM5 agonist = CHRM5 agonism in calcium assay; P08912; CHO-K1 hM5 cells, Fluo-8 calcium fluorescence; 0% DMSO wells, 100% maximal acetylcholine response; activation, % at 3 µM; 0.19% of 360,000 active; AID 624037;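 active = activation above the run's mean over test compounds plus 3 SD, cut at about 23% in these data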;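 also: signal is peak over basal fluorescence ratio across the kinetic read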
CHRM5 PAM = positive allosteric modulators of human muscarinic M5 receptor; P08912; CHO-K1 hM5, Fluo-8 calcium, ACh EC20 PAM; 0% = ACh EC20, 100% = ACh EC100; activation, % at 3 µM; 0.3% of 360,000 active; AID 624038;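 active = activation above the run cutoff, the mean activation of all test compounds plus 3 SD, cut at about 18% in these data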
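system = human M5 receptor in CHO-K1 cells | reagent = EC20 acetylcholine as agonist stimulus | compound dosing = single-point, 3 µM nominal | incubation = Fluo-8 loading 80 min at 37 °C plus 30 min room temperature | detection = Fluo-8 calcium dye fluorescence, kinetic read | benchmarks = low control EC20 acetylcholine (0%), high control EC100 acetylcholine (100%)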
M5 antag = antagonists of human muscarinic M5 receptor (CHRM5). P08912. CHO-hM5 cells, Fluo-8 calcium fluorescence, ACh EC80. 0.59% of 360,000 active. inhibition, % at 3 µM;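 active = inhibition above a per-plate cutoff, the mean of that plate's test compounds plus 3 SD, cut at about 27% in these data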;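 also: 0% = acetylcholine EC80 with DMSO and 100% = DMSO without agonist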
CHRM1 antagonist = antagonists of human M1 muscarinic receptor; CHO-K1 hM1, Fluo-8 calcium fluorescence, ACh EC80 antagonist; 1.3% of 360,000 active; inhibition, % at 3 µM; AID 588852; P11229;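 active = percent inhibition above its own plate's cutoff, namely the mean of that plate's compound wells plus 3 SD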;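 also: peak over basal fluorescence ratio during 140 s after agonist addition; 0% = ACh EC80 plus DMSO and 100% = DMSO alone without agonist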
* marks the source's active call; other numbers are inactive results; . = no result shown; + = active, no number.

SMILES	CHRM1 agonist	CHRM1 PAM	CHRM5 agonist	CHRM5 PAM	M5 antag	CHRM1 antagonist
Cc1ccc[n+](CC(=O)c2ccc(-c3ccccc3)cc2)c1	-3.9	4.6	2.5	6.1	-5.7	-3.3
CC1C(=O)N(Cc2cn(CCC3OCCCO3)nn2)CCS(=O)(=O)N1Cc1ccc(-c2ccc(F)cc2)cc1 (configuration not stated)	-3.4	-7.4	1.2	-8.1	6.6	0.8
CC(C)c1c(C(=O)N/N=C/c2ccsc2)nnn1-c1nonc1N	27.8*	-6.9	17.1	-13.0	15.3	17.4
CCc1ccc(CN2CCC(Oc3ccc(C(=O)N4CCCCC4)cc3)CC2)cc1	-5.2	-21.2	-6.5	-14.0	6.0	41.8*
Cc1ccc(C(=O)Nc2nc(=O)n(C)s2)cc1	-0.3	5.1	5.2	-2.1	3.5	-0.2
CCN=C1SC(C(=O)Nc2ccc(Cl)c(Cl)c2)CC(=O)N1CC (configuration not stated)	-0.9	-4.6	4.1	-19.9	11.5	6.7
Cc1ccc(C(=O)N2CCN(c3ccc(NC(=S)NC(=O)Cc4ccccc4)cc3)CC2)cc1	-1.2	-5.8	-0.6	-19.3	29.1*	18.5
O=C(NCC(c1ccco1)N1CCCC1)c1cccc(NS(=O)(=O)c2ccccc2)c1 (configuration not stated)	-7.8	-26.6	-7.9	-7.2	7.3	90.4*
CN(C)CC(=O)N[C@@H]1CC[C@@H](CC(=O)NCCN2CCCCC2)O[C@@H]1CO	.	.	0.4	20.2*	-18.2	.
S=C1NCN(C2CCCCC2)CN1Cc1ccccc1	1.0	11.0	-0.5	-5.1	6.0	-9.0
O=C(Nc1ccccc1)c1ccccc1OCC(O)CN1C(=O)c2ccccc2S1(=O)=O (configuration not stated)	-2.5	-14.0	4.4	-19.6	22.4	49.9*
CN1CC(c2ccccc2)C(c2ccc(Cl)cc2)=N1 (configuration not stated)	-12.2	-7.2	-7.1	-11.5	4.1	-6.3
COc1cccc(CNC[C@H]2O[C@@H](n3cnc(C(N)=O)n3)[C@H](O)[C@@H]2O)c1OCc1ccc(F)cc1Cl	-3.9	6.4	0.2	3.4	0.8	-8.0
Cc1ccc(S(=O)(=O)N(C)C)cc1NC(=O)CN1C(=O)NC2(CCCCCC2)C1=O	-6.3	-4.3	-3.5	-9.1	29.1*	6.5
Cc1cc(/C=C2\SC(=S)NC2=O)c(C)[nH]1	-4.4	-6.4	1.3	-10.3	14.3	-4.3
CC1=CC(=O)C(C(C)C)=C/C1=N/OS(=O)(=O)c1ccccc1	4.8	-16.7	9.6	-27.9	50.6*	61.3*
O=C(CC1C(=O)NCCN1CC1CCCCC1)NCc1ccc(F)cc1F (configuration not stated)	-8.5	9.4	-1.0	11.8	-7.2	-1.4
CCOC(=O)c1sc(NC(=O)Nc2ccc(Cl)cc2)cc1C	7.9	-23.0	7.2	-27.1	38.0*	52.0*
c1ccc(Sc2ccccc2CN2CCCC2)cc1	-8.6	-24.1	-20.1	-34.4	74.1*	78.9*
COc1cc(/C=N/NC(=O)c2nnn(-c3nonc3N)c2C(C)C)ccc1O	1.1	-8.1	5.5	-0.8	-6.0	20.7
Cc1nn2c(nc1=O)SCC(c1ccccc1)=N2	1.8	12.8	-1.4	28.4*	-19.2	-12.1
N#CC1=C(N)OC2=C(CCc3ccccc32)C1c1ccccc1Cl (configuration not stated)	-8.8	-22.2	-4.7	-15.1	7.1	43.9*
CC1=CC(C)(C)N2C(=O)C(=Nc3ccc(O)cc3)c3cccc1c32	2.5	15.6	38.0*	6.3	5.1	-18.6
O=C(CN1CCOCC1)Nc1ncc(Cc2cccc(Cl)c2)s1	-9.1	8.0	1.1	4.2	-1.3	-8.2
CCOc1ccc(/C=C/C(=O)Nc2ccc(N3CCOCC3)cc2)cc1	-2.6	1.8	0.1	3.4	-6.3	-23.7
SMILES	CHRM1 agonist	CHRM1 PAM	CHRM5 agonist	CHRM5 PAM	M5 antag	CHRM1 antagonist
CCOC(=O)N1CCN(C(=O)c2cc(Cl)c(Cl)cc2C(=O)O)CC1	31.6*	4.6	12.3	0.8	-3.2	-7.8
Cc1ccccc1C(=O)NC1CCN(Cc2nnnn2C2CCCC2)CC1	-0.4	5.9	-1.4	31.6*	26.8	-1.6
CC(C)N1CCN(Cc2cc(F)ccc2-n2cccn2)CC1CCO (configuration not stated)	-11.9	-4.5	-5.6	-5.4	6.5	9.2
CCN(CC)C(=O)C1=C(C)N(Cc2ccc(F)cc2)C(=O)C(CC(=O)NCCCCc2ccccc2)C1 (configuration not stated)	14.6	11.9	-1.6	-0.7	-6.4	-16.6
COc1ccc(N=C2C(=O)N3CCCc4cccc2c43)cc1	-7.7	7.1	0.8	3.5	-12.8	-4.0
O=C(c1cccnc1)n1nc(-c2ccco2)nc1NCc1cccs1	-3.1	5.0	-0.1	0.1	0.8	-10.8
CCN(C(=O)CSc1nc2ccc(C)cc2[nH]1)C1CCS(=O)(=O)C1 (configuration not stated)	-3.5	15.6	-0.1	5.5	9.5	-15.1
COc1ccc2nc(-c3ccccc3)[nH]c(=O)c2c1	-4.8	6.7	1.3	3.6	8.0	-14.2
COc1ccc(CCNc2nncc(=O)[nH]2)cc1OC	2.0	11.1	1.7	-10.1	10.8	-35.2
C[C@@H]1CN([C@H](C)CO)C(=O)CCCn2nncc2CO[C@H]1CN(C)Cc1ccc(-c2ccccc2)cc1	-11.2	-6.0	-1.8	9.3	-8.9	-1.4
Cc1cccc(NC(=S)NC2CC3C=CC2C3)c1 (configuration not stated)	-3.4	11.5	-7.4	0.6	-5.2	-16.4
CCN1/C(=C/c2sc(-c3ccccc3C)c[n+]2C)Sc2ccccc21	-1.4	-17.4	-3.0	-20.8	36.9*	47.8*
Cc1ccccc1CN1CCC(CNC(=O)C2CCCN(c3ncnc4c3nc3n4CCCCC3)C2)CC1 (configuration not stated)	-14.0	-40.7	-9.6	-14.8	15.9	101.5*
CCN(CC)c1ccc(C(=O)O)cc1	-5.6	-5.0	-1.8	-5.7	4.3	10.3
CN1CCN(CC#CCC(O)(c2ccccc2)c2ccccc2)CC1	-6.2	3.6	-3.5	7.8	-10.7	-2.0
CC(C)c1ccc(CN2CCC(Oc3ccc(C(=O)N4CCCC4)cc3)CC2)cc1	-3.5	-22.9	-7.0	-11.0	29.8*	81.1*
CCn1c(CNC(=O)COc2ccc(C(C)C)cc2)nnc1SCC(=O)Nc1ccccc1C(C)C	-1.1	-3.6	3.9	-9.3	27.6*	19.0
C[C@@H](C[C@@H](O)[C@H](O)C(C)(C)O)[C@@H]1CC[C@]2(C)C3=CC[C@H]4C(C)(C)C(=O)CC[C@]4(C)[C@H]3CC[C@@]12C	-3.8	7.1	4.6	12.0	14.2	-0.5
CCC(=O)Nn1c(C2CCC2)nc2ccccc2c1=O	-2.6	7.5	-0.3	-7.5	4.4	-14.8
COc1ccc(NC(=O)C2C3CCC(O3)C2C(=O)O)c(C)c1 (configuration not stated)	-5.5	12.8	-2.4	1.6	7.4	-13.9

Screens as filed in PubChem BioAssay.
